One experiment has as its target Plasminogen (Homo sapiens, UniProt P00747). The experiment is described as follows: Inhibition of human plasmin using H-D-Val-Leu-LyspNA (S-2251) peptide as substrate assessed as reduction of enzyme hydrolytic activity. Put shortly: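 Plasmin activity was measured with 0.3 mM S-2251 as substrate and read as absorbance at 405 nm. IC50 is the inhibitor concentration cutting absorbance by 50% compared with the inhibitor-free control under the same conditions.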

A further experiment addresses Plasma kallikrein (Homo sapiens, UniProt P03952). Kind of experiment: Inhibition of human plasma kallikerin using H-D-Phe-Pro-Arg-pNA (S-2302) peptide as substrate assessed as reduction of enzyme hydrolytic activity. Summed up:
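Plasma kallikrein activity on synthetic peptide substrate S-2302 at 0.2 mM, with and without inhibitor. Hydrolysis followed as absorbance at 405 nm. IC50 is the inhibitor concentration giving a 50% drop in absorbance compared with the uninhibited control under the same conditions.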

Experiment [1] concerns the target Urokinase-type plasminogen activator (Homo sapiens, UniProt P00749). The experiment is described as follows: Inhibition of human plasma urokinase using Glu-Gly-Arg-pNA (S-2444) peptide as substrate assessed as reduction of enzyme hydrolytic activity. Put shortly: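 Urokinase hydrolysis of S-2444 at 0.1 mM, monitored by absorbance at 405 nm. IC50 defined as the inhibitor concentration that lowers absorbance by 50% compared with enzyme run under the same conditions without inhibitor.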

Structures are written as SMILES. Where only a bound is given, the exact number is not on record here.

In ChEMBL document CHEMBL3232735, “Pyrrolopyrimidine-inhibitors with hydantoin moiety as spacer can explore P4/S4 interaction on plasmin” (Bioorg Med Chem, 2014) one finds IC50 data, which are given here for 21 compounds.

Plasminogen, sequence (P00747 97-580 limits assumed): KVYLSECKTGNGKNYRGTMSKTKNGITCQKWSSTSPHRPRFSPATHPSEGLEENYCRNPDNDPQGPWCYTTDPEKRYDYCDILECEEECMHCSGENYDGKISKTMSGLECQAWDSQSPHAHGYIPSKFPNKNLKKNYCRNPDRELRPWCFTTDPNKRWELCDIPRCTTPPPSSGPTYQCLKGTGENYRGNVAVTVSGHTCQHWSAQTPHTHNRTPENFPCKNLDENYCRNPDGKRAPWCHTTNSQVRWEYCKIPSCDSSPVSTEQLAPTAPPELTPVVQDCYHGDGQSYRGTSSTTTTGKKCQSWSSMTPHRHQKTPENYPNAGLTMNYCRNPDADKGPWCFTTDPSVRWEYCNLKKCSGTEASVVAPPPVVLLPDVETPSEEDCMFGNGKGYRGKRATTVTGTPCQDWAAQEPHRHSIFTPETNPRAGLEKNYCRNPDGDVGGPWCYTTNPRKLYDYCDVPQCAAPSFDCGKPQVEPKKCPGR
Plasminogen, sequence (P00747 581-810 limits assumed): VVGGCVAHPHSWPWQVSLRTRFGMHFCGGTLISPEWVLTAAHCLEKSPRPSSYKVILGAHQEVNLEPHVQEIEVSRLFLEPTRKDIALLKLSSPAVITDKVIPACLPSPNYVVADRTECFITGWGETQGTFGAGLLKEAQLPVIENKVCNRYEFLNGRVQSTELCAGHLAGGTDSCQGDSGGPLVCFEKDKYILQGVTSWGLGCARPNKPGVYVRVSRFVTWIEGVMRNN
Plasma kallikrein, sequence (P03952 20-390 limits assumed): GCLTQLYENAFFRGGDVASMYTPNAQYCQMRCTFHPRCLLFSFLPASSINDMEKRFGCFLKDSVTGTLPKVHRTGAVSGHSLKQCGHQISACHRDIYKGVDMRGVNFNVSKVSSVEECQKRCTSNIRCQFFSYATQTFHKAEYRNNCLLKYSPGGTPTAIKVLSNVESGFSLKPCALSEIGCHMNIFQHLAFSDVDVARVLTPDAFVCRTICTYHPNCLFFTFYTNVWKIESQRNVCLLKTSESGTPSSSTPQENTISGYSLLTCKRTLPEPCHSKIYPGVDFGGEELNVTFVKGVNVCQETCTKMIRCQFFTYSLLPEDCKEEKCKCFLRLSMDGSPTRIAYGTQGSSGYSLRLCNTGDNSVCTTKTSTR
Plasma kallikrein, sequence (P03952 391-638 limits assumed): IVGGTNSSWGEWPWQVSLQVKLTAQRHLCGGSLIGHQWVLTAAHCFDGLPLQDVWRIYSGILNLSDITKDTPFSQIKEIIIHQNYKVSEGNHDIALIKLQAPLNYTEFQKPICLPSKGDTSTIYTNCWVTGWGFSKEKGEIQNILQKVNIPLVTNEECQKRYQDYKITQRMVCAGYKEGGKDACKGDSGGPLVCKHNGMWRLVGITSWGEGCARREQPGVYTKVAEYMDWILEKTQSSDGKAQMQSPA

Usually IC50 stands for the concentration that gives 50% inhibition. For `Cn1c(CN2C(=O)CN(c3ccc(OCc4ccncc4)c(C(N)=O)c3)C2=O)cc2cnc(C(=O)N[C@H](C#N)CCCCN)nc21`, the values for the 50% inhibitory concentration (IC50) (on Plasminogen; on Plasma kallikrein; in experiment [1]) were 170 µM, over 1000 µM and over 1000 µM, respectively.

Turning to `Cn1c(CN2CC(=O)N(c3ccc(Oc4ccccc4)cc3)CC2=O)cc2cnc(C(=O)N[C@H](C#N)CCCCN)nc21`, the IC50 on Plasminogen was 960 µM; on Plasma kallikrein it was over 1000 µM; in experiment [1], over 1000 µM.

With `CN1CC(=O)N(Cc2cc3cnc(C(=O)N[C@H](C#N)CCCCN)nc3n2C)C1=O`, the IC50 (at Plasminogen; at Plasma kallikrein; in experiment [1]) was over 1000 µM throughout.

For `Cn1c(CN2C(=O)CN(c3ccc(F)cc3)C2=O)cc2cnc(C(=O)N[C@H](C#N)CCCCN)nc21`, the IC50 on Plasminogen is 130 µM; on Plasma kallikrein, 740 µM; in experiment [1], over 1000 µM.

`COc1ccc(N2CC(=O)N(Cc3cc4cnc(C(=O)N[C@H](C#N)CCCCN)nc4n3C)C2=O)cc1`: the IC50 on Plasminogen is 180 µM; on Plasma kallikrein, over 1000 µM; in experiment [1], over 1000 µM.

Regarding `CCCc1ccc(N2CC(=O)N(Cc3cc4cnc(C(=O)N[C@H](C#N)CCCCN)nc4n3C)C2=O)cc1`, the IC50 at Plasminogen is 330 µM; at Plasma kallikrein it was over 1000 µM; in experiment [1], over 1000 µM.

For the compound `Cn1c(CN2C(=O)CN(c3ccc(S(N)(=O)=O)cc3)C2=O)cc2cnc(C(=O)N[C@H](C#N)CCCCN)nc21`, the IC50 at Plasminogen is 260 µM; at Plasma kallikrein it was over 1000 µM; in experiment [1], over 400 µM.

Regarding `Cn1c(CN2C(=O)CN(c3ccc(C(N)=O)cc3)C2=O)cc2cnc(C(=O)N[C@H](C#N)CCCCN)nc21`, the IC50 on Plasminogen was 160 µM; on Plasma kallikrein, over 1000 µM; in experiment [1], over 1000 µM.

As for `Cn1c(CN2C(=O)CN(c3ccc(C#N)cc3)C2=O)cc2cnc(C(=O)N[C@H](C#N)CCCCN)nc21`, the IC50 on Plasminogen was 210 µM; on Plasma kallikrein, over 1000 µM; in experiment [1], over 1000 µM.

For `Cn1c(CN2C(=O)CN(c3cccc(S(N)(=O)=O)c3)C2=O)cc2cnc(C(=O)N[C@H](C#N)CCCCN)nc21`, the IC50 on Plasminogen was 220 µM; at Plasma kallikrein, over 1000 µM; in experiment [1] it was over 1000 µM.

Turning to `Cn1c(CN2C(=O)CN(c3cccc(C(N)=O)c3)C2=O)cc2cnc(C(=O)N[C@H](C#N)CCCCN)nc21`, the IC50 at Plasminogen was 100 µM; at Plasma kallikrein, over 1000 µM; in experiment [1], over 1000 µM.

For the compound `Cn1c(CN2C(=O)CN(c3cccc(C#N)c3)C2=O)cc2cnc(C(=O)N[C@H](C#N)CCCCN)nc21`, the IC50 on Plasminogen was 220 µM; on Plasma kallikrein it was over 1000 µM; in experiment [1], over 1000 µM.

With `CC(=O)COc1ccc(N2CC(=O)N(Cc3cc4cnc(C(=O)N[C@H](C#N)CCCCN)nc4n3C)C2=O)cc1`, the IC50 on Plasminogen was 250 µM; at Plasma kallikrein, over 1000 µM; in experiment [1], over 1000 µM.

For the compound `Cn1c(CN2C(=O)CN(c3ccc(OCC(N)=O)cc3)C2=O)cc2cnc(C(=O)N[C@H](C#N)CCCCN)nc21`, the figures for the IC50 (at Plasminogen; at Plasma kallikrein; in experiment [1]) were 400 µM, over 1000 µM and over 1000 µM, respectively.

As to `Cn1c(CN2C(=O)CN(c3ccc(OCC#N)cc3)C2=O)cc2cnc(C(=O)N[C@H](C#N)CCCCN)nc21`, the IC50 on Plasminogen is 130 µM; on Plasma kallikrein, over 1000 µM; in experiment [1], over 1000 µM.

Regarding `Cn1c(CN2C(=O)CN(c3ccc(Oc4ccccc4)cc3)C2=O)cc2cnc(C(=O)N[C@H](C#N)CCCCN)nc21`, the IC50 is 51 µM at Plasminogen, over 1000 µM at Plasma kallikrein and over 400 µM in experiment [1].

Regarding `COc1ccc(Oc2ccc(N3CC(=O)N(Cc4cc5cnc(C(=O)N[C@H](C#N)CCCCN)nc5n4C)C3=O)cc2)cc1`, the concentration for half-maximal inhibition (IC50) at Plasminogen was 64 µM; at Plasma kallikrein, over 1000 µM; in experiment [1], over 400 µM.

Regarding `Cn1c(CN2C(=O)CN(c3ccc(OCc4ccncc4)cc3)C2=O)cc2cnc(C(=O)N[C@H](C#N)CCCCN)nc21`, the IC50 at Plasminogen is 87 µM; at Plasma kallikrein it was over 1000 µM; in experiment [1] it was over 1000 µM.

For `Cn1c(CN2C(=O)CN(c3ccc(Oc4ccc5ncccc5c4)cc3)C2=O)cc2cnc(C(=O)N[C@H](C#N)CCCCN)nc21`, the half-inhibitory concentration (IC50) on Plasminogen is over 250 µM; at Plasma kallikrein, over 1000 µM; in experiment [1], over 400 µM.

Consider `Cn1c(CN2C(=O)CN(c3ccc(Oc4ccccc4C(N)=O)cc3)C2=O)cc2cnc(C(=O)N[C@H](C#N)CCCCN)nc21`, for which the IC50 at Plasminogen was 99 µM; at Plasma kallikrein, over 1000 µM; in experiment [1], over 1000 µM.

Regarding `Cn1c(CN2C(=O)CN(c3ccc(Oc4ccccc4)c(C(N)=O)c3)C2=O)cc2cnc(C(=O)N[C@H](C#N)CCCCN)nc21`, the IC50 on Plasminogen is 510 µM; at Plasma kallikrein, over 1000 µM; in experiment [1], over 1000 µM.
